Experimental data: ChEMBL document CHEMBL4251573, “Synthesis and biological evaluation of N-substituted 3-oxo-1,2,3,4-tetrahydro-quinoxaline-6-carboxylic acid derivatives as tubulin polymerization inhibitors” (Eur J Med Chem, 2018)
Calls of active or inactive are those of the source. The rule behind the calls is not given here.

Legend:
HeLa [1] = experiment: Antiproliferative activity against human HeLa cells after 72 hrs by MTT assay; type: functional, cell-based
In short: (§1)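 HeLa and SMMC-7721 cells in log phase were seeded at 4000-6000 cells/well. After 24 h, quadruplicate wells were treated with a series of concentrations for 72 h. DMSO stocks were 5 mmol/L, with final DMSO below 0.1%. MTT (10 mg/mL in PBS) was added for 4 h, medium replaced with DMSO, and OD read at 490 nm. IC50 came from at least five concentrations; mean and SD of at least three independent experiments.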

SMMC-7721 = experiment: Antiproliferative activity against human SMMC7721 cells after 72 hrs by MTT assay; type: functional, cell-based; conditions: SMMC-7721, 72 h; in short: as §1
K562 = experiment: Antiproliferative activity against human K562 cells after 72 hrs by MTT assay; type: functional, cell-based; conditions: K562, 72 h
In short: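 K562 cells were grown in RPMI 1640 with 10% FBS at 37 °C in 5% CO2, then seeded at 4000-6000 cells/well. Quadruplicate wells were exposed to drug for 72 h, with final DMSO below 0.1%. After 4 h with MTT, solubilizer (10% SDS, 5% isobutyl alcohol, 0.01 M HCl) was added for 12 h, then OD read at 490 nm. IC50 came from at least five concentrations; mean and SD of at least three experiments.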

Tubulin = experiment: Inhibition of tubulin (unknown origin) polymerization after 40 mins by fluorescence assay; type: protein-complex assay, Homo sapiens
In short: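 Fluorescence-based kit assay. Compounds, in duplicate, were warmed 1 min at 37 °C, then cold tubulin mix was added (2 mg/mL tubulin in 80 mM PIPES pH 6.9, 2.0 mM MgCl2, 0.5 mM EGTA, 1.0 mM GTP, 15% glycerol). Assembly was read at ex 360/em 450 nm each minute for 1 h at 37 °C; 0.1% DMSO vehicle. IC50 is the concentration halving assembly extent at 40 min, from four concentrations.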

HeLa [2] = experiment: Disruption of microtubule network in human HeLa cells after 24 hrs by Hoechst 33342 staining-based immunofluorescence microscopic method; type: cell-based
In short: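 HeLa cells were plated at 4000 per well for 24 h, then exposed for 24 h to vehicle or drug (0.1-0.2 μM). Fixation was 4% paraformaldehyde, 10 min, 4 °C, then 0.1% Triton X-100, 5 min, and 1% BSA block, 1 h. Staining used anti-α-tubulin (1:100, 12 h, 4 °C), then FITC anti-mouse IgG (1:100, 30 min, 37 °C), with Hoechst 33342 for nuclei. Imaged by fluorescence microscopy.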

HeLa [3] = experiment: Cell cycle arrest in human HeLa cells assessed as accumulation at sub G1 phase at 0.10 uM after 24 hrs by propidium iodide staining-based flow cytometric method (reference value: 7.6%); type: functional
HeLa [4] = experiment: Cell cycle arrest in human HeLa cells assessed as accumulation at G0/G1 phase at 0.10 uM after 24 hrs by propidium iodide staining-based flow cytometric method (reference value: 62.2%); type: functional
HeLa [5] = experiment: Cell cycle arrest in human HeLa cells assessed as accumulation at S phase at 0.10 uM after 24 hrs by propidium iodide staining-based flow cytometric method (reference value: 10.3%); type: functional
HeLa [6] = experiment: Cell cycle arrest in human HeLa cells assessed as accumulation at G0/G1 phase at 0.15 uM after 24 hrs by propidium iodide staining-based flow cytometric method (reference value: 62.2%); type: functional
HeLa [7] = experiment: Cell cycle arrest in human HeLa cells assessed as accumulation at sub G1 phase at 0.20 uM after 24 hrs by propidium iodide staining-based flow cytometric method (reference value: 7.6%); type: functional
HeLa [8] = experiment: Cell cycle arrest in human HeLa cells assessed as accumulation at S phase at 0.20 uM after 24 hrs by propidium iodide staining-based flow cytometric method (reference value: 10.3%); type: functional
HeLa [9] = experiment: Cell cycle arrest in human HeLa cells assessed as accumulation at G2/M phase at 0.20 uM after 24 hrs by propidium iodide staining-based flow cytometric method (reference value: 19.9%); type: functional
HeLa [10] = experiment: Cell cycle arrest in human HeLa cells assessed as accumulation at G0/G1 phase at 0.25 uM after 24 hrs by propidium iodide staining-based flow cytometric method (reference value: 62.2%); type: functional
HeLa [11] = experiment: Cell cycle arrest in human HeLa cells assessed as accumulation at S phase at 0.25 uM after 24 hrs by propidium iodide staining-based flow cytometric method (reference value: 10.3%); type: functional
HeLa [12] = experiment: Cell cycle arrest in human HeLa cells assessed as accumulation at G2/M phase at 0.25 uM after 24 hrs by propidium iodide staining-based flow cytometric method (reference value: 19.9%); type: functional
HeLa [13] = experiment: Cell cycle arrest in human HeLa cells assessed as accumulation at G2/M phase after 24 hrs by propidium iodide staining-based flow cytometric method; type: functional
HeLa [14] = experiment: Induction of apoptosis in human HeLa cells assessed as early apoptotic cells at 0.10 uM after 24 hrs by annexin V-FITC/propidium iodide staining-based flow cytometric method (reference value: 2.31%); type: functional
HeLa [15] = experiment: Induction of apoptosis in human HeLa cells assessed as necrotic cells at 0.10 uM after 24 hrs by annexin V-FITC/propidium iodide staining-based flow cytometric method (reference value: 0.15%); type: functional
HeLa [16] = experiment: Induction of apoptosis in human HeLa cells assessed as early apoptotic cells at 0.15 uM after 24 hrs by annexin V-FITC/propidium iodide staining-based flow cytometric method (reference value: 2.31%); type: functional
HeLa [17] = experiment: Induction of apoptosis in human HeLa cells assessed as necrotic cells at 0.15 uM after 24 hrs by annexin V-FITC/propidium iodide staining-based flow cytometric method (reference value: 0.15%); type: functional
HeLa [18] = experiment: Induction of apoptosis in human HeLa cells assessed as viable cells at 0.15 uM after 24 hrs by annexin V-FITC/propidium iodide staining-based flow cytometric method (reference value: 97.39%); type: functional; conditions: read-out: Activity
HeLa [19] = experiment: Induction of apoptosis in human HeLa cells assessed as late apoptotic cells at 0.20 uM after 24 hrs by annexin V-FITC/propidium iodide staining-based flow cytometric method (reference value: 0.15%); type: functional
HeLa [20] = experiment: Induction of apoptosis in human HeLa cells after 24 hrs by annexin V-FITC/propidium iodide staining-based flow cytometric method; type: functional, cell-based
Sus scrofa = organism: Sus scrofa; experiment: Competitive binding affinity to porcine brain tubulin preincubated for 1 hr followed by colchicine addition measured after 1 hr by fluorescence assay
In short: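 Tubulin (4 μM) in 80 mM PIPES pH 6.9, 2 mM MgCl2 and 0.5 mM EGTA was preincubated 1 h at 37 °C with 0.1, 1, 5 or 10 μM test agent, with DMSO as control. Colchicine (10 μM) was then added for another 1 h at 37 °C. Tubulin-colchicine fluorescence was read at ex 340/em 435 nm and normalized to DMSO; at least three replicates, mean ± SD.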

HeLa [21] = experiment: Induction of apoptosis in human HeLa cells assessed as cell shrinkage at 0.10 to 0.20 uM by microscopic method; type: functional, cell-based
In short: (§2)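 Morphology of HeLa cells was examined by light microscopy after 24 h exposure to 0.10, 0.15 or 0.20 μM, or 0.1% DMSO, alongside the annexin V/PI experiment.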

HeLa [22] = experiment: Induction of apoptosis in human HeLa cells assessed as plasmatorrhexis at 0.10 to 0.20 uM by microscopic method; type: functional, cell-based; in short: as §2

COC(=O)c1ccc2c(c1)NC(=O)CN2C(=O)c1cc(OC)c(OC)c(OC)c1
IC50 (HeLa [1]): 126 nM
IC50 (SMMC-7721): 71 nM
IC50 (K562): 164 nM
IC50 (Tubulin): 3.97 µM
Activity (HeLa [2]): Dose-dependent effect
Activity (HeLa [3]): 13.1%
Activity (HeLa [4]): 55.2%
Activity (HeLa [5]): 9.9%
Activity (HeLa [6]): 30.6%
Activity (HeLa [7]): 32.9%
Activity (HeLa [8]): 8%
Activity (HeLa [9]): 40.4%
Activity (HeLa [10]): 13.8%
Activity (HeLa [11]): 8.3%
Activity (HeLa [12]): 44.6%
Activity (HeLa [13]): Dose-dependent effect
Activity (HeLa [14]): 12.1%
Activity (HeLa [15]): 3.9%
Activity (HeLa [16]): 16.5%
Activity (HeLa [17]): 3.81%
viability at 0.15 µM (HeLa [18]): 69.7%
Activity (HeLa [19]): 14.4%
Activity (HeLa [20]): Dose-dependent effect
Activity (Sus scrofa): Dose-dependent effect
Activity (HeLa [21]): Active
Activity (HeLa [22]): Active
